# Measured values collected from several papers.
# Each line is one published result; the experiments were not run side by side.
Compound,test system,conditions,AUC(0-t)
NCc1ccc(-c2nn(Cc3ccccc3)c3ccccc23)o1,"male CD-1 mouse, plasma","oral, 10 mg/kg",891 ng·h/mL
Cc1ncsc1-c1ccc([C@H](CC(=O)N2CCN(c3ccc(C#Cc4ccc(C(=O)N5CCC(n6cc(-c7ccc8c(c7)CCN8C(=O)Cc7cccc(OC(F)(F)F)c7)c7c(N)ncnc76)CC5)cc4)cn3)CC2)NC(=O)[C@@H]2C[C@@H](O)CN2C(=O)[C@@H](NC(=O)C2(F)CC2)C(C)(C)C)cc1,"male C57BL/6 mouse, plasma","intravenous, 1 mg/kg",7260 ng·h/mL
Cc1ccc(OCC(=O)N[C@@H](Cc2c[nH]c3ccccc23)C(=O)OC(C)C)cc1,"male Sprague-Dawley mouse, plasma","intravenous, 10 mg/kg",2460 ng·h/mL
NCc1ccc(-c2nn(Cc3ccncc3)c3ccccc23)o1,"male CD-1 mouse, plasma","intravenous, 5 mg/kg",1050 ng·h/mL
COC1=CC(c2ccc[nH]2)=N/C1=C\c1[nH]c(Cc2ccc(OC(F)(F)F)cc2)cc1Cc1ccc(OC(F)(F)F)cc1,"male CD-1 mouse, liver","oral, 40 mg/kg, single dose",494000 ng·h/mL
Cc1ccc2c(c1)C(=O)[C@]1(O)CCN(c3ccc4nc(C)ccc4c3)C1=N2.Cl,"C57BL/6 mouse, plasma","subcutaneous, 2 mg/kg",0.98 µM·h
OCc1ccc(-c2nn(Cc3ccccc3)c3ccccc23)o1,"male CD-1 mouse, plasma","intraperitoneal, 30 mg/kg",3370 ng·h/mL
Cc1cc(-c2ccnc3[nH]cc(F)c23)cc(F)c1[C@@]1(O)[C@H](C)CN(C2CCS(=O)(=O)CC2)C[C@@H]1C,"male CD-1 mouse, plasma","oral, 3 mg/kg",3220 ng·h/mL
CN(C)C(=O)c1cc2cnc(Nc3ccc(-c4ccc5c(=O)cc(N6CCOCC6)oc5c4)cc3)nc2n1C1CCCC1.Cl,"BALB/c mouse, plasma","intravenous, 2 mg/kg",2790 ng·h/mL
Cc1ncsc1-c1ccc([C@H](C)NC(=O)[C@@H]2C[C@@H](O)CN2C(=O)[C@@H](NC(=O)CCc2ccc(C#Cc3ccc(C(=O)NCCCn4cc(-c5ccc6c(c5)CCN6C(=O)Cc5cccc(OC(F)(F)F)c5)c5c(N)ncnc54)cc3)cn2)C(C)(C)C)cc1,"male C57BL/6 mouse, plasma","intravenous, 1 mg/kg",6600 ng·h/mL
COC1=CC(c2ccc[nH]2)=N/C1=C\c1cc(Cc2ccc(OC(F)(F)F)cc2)c(C)[nH]1.Cl,"male CD-1 mouse, plasma","oral, 40 mg/kg, single dose",8220 ng·h/mL
Cc1ccc(N(c2ccc(NC(=O)CN(C)c3ccccc3N3CCCC3=O)cc2)C(C)C)cc1,"male CD-1 mouse, plasma","oral, 20 mg/kg",2710 ng·h/mL
CO[C@H]1/C=C/O[C@@]2(C)Oc3c(C)c(O)c4c(c3C2=O)C2=NC3(CCN(CC(C)C)CC3)NC2=C(NC(=O)/C(C)=C\C=C\[C@H](C)[C@H](O)[C@@H](C)[C@@H](O)[C@@H](C)[C@H](OC(C)=O)[C@@H]1C)C4=O,"female CD-1 mouse, plasma","oral, 10 mg/kg",11200 ng·h/mL
O=C1CCC(N2Cc3cc(C4CCN(Cc5ccccc5)CC4)ccc3C2=O)C(=O)N1 (stereo not shown),"male CD-1 mouse, plasma","intravenous, 1 mg/kg",310 ng·h/mL
Cc1nc2ccc(OCc3ccc(C(F)(F)F)cc3)cc2[nH]1,"male BALB/c mouse, plasma","oral, 10 mg/kg",13200 ng·h/mL
Oc1ccc([C@@H]2Oc3ccc(O)cc3[C@@H]3CCC[C@@H]32)cc1,"male C57BL/6 mouse, plasma","oral, 10 mg/kg",1.17 µM·h
OCc1nc2ccc(NCc3ccc(C(F)(F)F)cc3)cc2[nH]1,"male BALB/c mouse, plasma","oral, 10 mg/kg",2730 ng·h/mL
Cc1cc(-c2ccnc3[nH]cc(F)c23)cc(F)c1[C@@]1(O)[C@H](C)CN(C(=O)CN)C[C@@H]1C,"male CD-1 mouse, plasma","oral, 3 mg/kg",16900 ng·h/mL
C[C@@H](CN1CCC(n2c(=O)[nH]c3cc(Cl)ccc32)CC1)NC(=O)c1ccc2ccccc2c1,"male CD-1 mouse, brain","intravenous, 1 mg/kg, single dose",0.302 ng·h/mL
